Compound activity from PubChem.
m5-HT2A agonist = agonists of mouse serotonin 5-HT2A receptor (HTR2A); P35363; CHO-K1 mHTR2A beta-arrestin complementation, luminescence; percent of 30 µM serotonin response; AID 624169; hit rate 0.66% among 360,000; activation, % at 7.6 µM;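 active = activation above a run cutoff, the mean activation of all tested compounds plus 3 SD, cut at about 14% in these data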;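 also: 0% = plate median of compound wells and 100% = 30 µM serotonin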
dFosB act-1 = activators of mouse delta FosB homodimer; P13346; purified delta FosB, TAMRA-CDK5 oligo fluorescence polarization; percent of positive-control signal above neutral wells; activation, % at 25 µM; hit rate 0.99% among 340,000; AID 493131;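 active = mean activation above about 17%, with every replicate also reaching it, limit read from the data, passing the limit was not always enough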
Target sequence (P13346 whole entry, looked up): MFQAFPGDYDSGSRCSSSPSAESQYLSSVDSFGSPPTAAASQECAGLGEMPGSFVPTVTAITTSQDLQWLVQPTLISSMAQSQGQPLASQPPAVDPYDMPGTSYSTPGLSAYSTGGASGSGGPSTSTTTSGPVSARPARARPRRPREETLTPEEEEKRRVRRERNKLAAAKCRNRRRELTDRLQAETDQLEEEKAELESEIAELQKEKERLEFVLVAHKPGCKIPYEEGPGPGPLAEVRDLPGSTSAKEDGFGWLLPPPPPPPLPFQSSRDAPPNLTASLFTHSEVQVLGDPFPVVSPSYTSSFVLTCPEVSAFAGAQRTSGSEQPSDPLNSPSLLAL
IMP-1 inhibitor = blocks Pseudomonas aeruginosa IMP-1 metallo-beta-lactamase | purified IMP-1, nitrocefin hydrolysis, epi-absorbance fluorescence | inhibition, % at 5.6 µM | hit rate 0.45% among 290,000 | AID 1556;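 active = inhibition above the mean plus 3 SD of all compounds in the same screening run, cut at about 4.5% in these data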;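 also: 0% = IMP-1 with DMSO and 100% = DMSO wells lacking enzyme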
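Assay system: purified IMP-1; Quantity: IMP-1 0.2 nM before substrate addition; Medium: HEPES buffer pH 7.1 with ZnSO4 and Brij 35; Incubation: 15 min enzyme–compound preincubation, then 25 min nitrocefin reaction, 25 °C; Signal: fluorescence quenching readout, ex 480/em 530 nm; Controls: DMSO with and without IMP-1; Repeats: singlicate testing.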
VIM-2 inh = inhibitors of Pseudomonas aeruginosa VIM-2 metallo-beta-lactamase | hit rate 0.89% among 290,000 | inhibition, % at 5.6 µM | purified VIM-2, nitrocefin hydrolysis, epi-absorbance fluorescence;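 active = inhibition above the mean of all tested compounds plus 3 SD, cutoff set per screening run, cut at about 7.5% in these data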;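 also: red hydrolysis product quenches plate fluorescence so inhibitors raise well fluorescence; 0% = enzyme with DMSO and 100% = DMSO without enzyme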
dFosB act-2 = enhances mouse delta FosB homodimer binding to DNA; shares compounds with dFosB act-1; purified delta FosB, TAMRA-CDK5 oligo fluorescence polarization; normalised: neutral wells 0, positive control 100; activation, % at 24.9 µM; 2,400 tested, under 10 active; AID 588690;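 active = highest replicate activation at or above 34% and every replicate reaching that threshold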;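 also: higher polarization means more probe DNA bound by delta FosB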
Active calls of the source: *; ? = inconclusive; . = no result shown. Hits are enriched below; roughly 2.5% of the tested compounds scored in any of these assays.

SMILES | m5-HT2A agonist | dFosB act-1 | IMP-1 inhibitor | VIM-2 inh | dFosB act-2
Cc1ccc(CS(=O)(=O)CCC(=O)NCc2ccccc2Cl)cc1 | 4 | -7 | -4 | -5 | .
COc1ccc(N2CCN(C(=O)CCCn3c(=O)c4cccn4c4cccnc43)CC2)cc1 | -2 | -5 | -2 | 0 | .
CCOc1ccc2nc(NC3=NC(C)(C)C=C(C)N3)nc(C)c2c1 | -9 | 23* | -8 | 1 | 5
COc1ccc(NC(=O)CSCC(=O)NC2(C)CCS(=O)(=O)C2)cc1 (stereo not drawn) | 6 | -2 | -3 | -1 | .
O=C(COc1ccc(Cl)cc1Cl)Nc1c(-c2cccs2)nc2ccccn12 | 0 | 119* | -5 | 0 | 2
Cc1c(C(=O)OCC(=O)NC(C)c2ccccc2)oc2ccccc12 (stereo not drawn) | -4 | 20* | -4 | -3 | 7
N#Cc1c(SCC(=O)Nc2ccccc2)nsc1SCC(=O)Nc1ccccc1 | 8 | 25* | -1 | -1 | 0
CC(C)Cn1cc(C(=O)NCCCN2CCC(C)CC2)c2c3ccccc3n(C)c2c1=O | -2 | -12 | . | . | .
Cc1ccccc1CNC(=O)C1CCCN(c2nnc(C)c3c(C)n(-c4ccccc4)nc23)C1 (stereo not drawn) | -1 | 18* | -4 | -1 | -4
CC(=O)N1N=C(c2ccc(C)cc2)CC1c1ccco1 (stereo not drawn) | -2 | -13 | -1 | 4 | .
O=S(=O)(Nc1ccc2c(c1)nc1n2CCN(Cc2ccccc2)C1)c1ccccc1 | -3 | 24* | 3 | 2 | -3
CCc1cc(=O)[nH]c(SCCC(F)=C(F)F)n1 | 3 | 0 | -3 | -2 | .
Cc1ccc(CNC(=O)Cn2c(=O)n(-c3ccccc3)c(=O)c3sccc32)cc1 | 10 | 21* | -3 | -2 | -9
O=C(Nc1cccc(Cl)c1)c1ccc2c(c1)SC1=NS(=O)(=O)CCN12 | 2 | 26* | -1 | -1 | -1
Cc1ccc(NC(=O)c2c(C(=O)Nc3ccccc3)sc3nc(C)cc(=O)n23)cc1 | 5 | 32* | -2 | -3 | -3
COc1ccc2oc(-c3ccc(C)c(NC(=O)c4ccc(N5CCOCC5)c([N+](=O)[O-])c4)c3)nc2c1 | 2 | 22* | -1 | 3 | 3
CCOCCN1CCN(C2c3ccccc3CSc3ccccc32)CC1 (stereo not drawn) | -5 | -5 | . | . | .
O=C(NCCN1CCC(n2c(=O)[nH]c3ccccc32)CC1)c1ccc(C(F)(F)F)cc1C(F)(F)F | -6 | . | . | . | .
CC(C)c1cc(Cn2c3ccccc3c(=O)n2C(C)CBr)on1 (stereo not drawn) | 6 | . | . | . | .
CCOc1ccc(-c2cc(NC(=O)Cn3ncc4c3-c3ccccc3OC4)on2)cc1OCC | 5 | 39* | -4 | -2 | 3
CC(=O)c1ccc(N2CCN(C(=O)C(=O)c3cn(CC(=O)N4CCCCCC4)c4ccccc34)CC2)cc1 | -2 | -7 | -1 | 0 | .
COc1cc(NC(=O)C2(C)CCCN2C)cc(OC)c1OC (stereo not drawn) | -1 | . | . | . | .
O=S(=O)(CCN1CCN(c2ccccc2O)CC1)c1cc(Cl)ccc1Cl | -13 | -10 | . | . | .
Cc1ccc(C(=O)NNC(=S)NC(=O)c2ccco2)cc1 | -4 | -3 | -4 | -5 | .
COc1ccccc1CCC(=O)OCC(=O)Nc1c(C)nn(-c2ccccc2)c1C | 0 | -12 | . | . | .
SMILES | m5-HT2A agonist | dFosB act-1 | IMP-1 inhibitor | VIM-2 inh | dFosB act-2
CCOC(=O)c1nc2c(=O)n(C)c(=O)n(C)c2n(C)c1=O | 6 | 5 | . | . | .
CCN(CC)CCCNC(=O)c1cc2c(-c3cccc(OC)c3)nn(C)c2s1 | -9 | -42 | -5 | 8 | .
CC(C)(C)c1cc(C(=O)N/N=C/c2cc3c(cc2Br)OCO3)n[nH]1 | -6 | 27* | -3 | -4 | 4
COC(=O)C(Cc1ccccc1)NC(=O)CCc1c[nH]c2ccccc12 (stereo not drawn) | -4 | -1 | 0 | 2 | .
N#Cc1c(NCCN)nc(-c2ccco2)c2c1CCCC2 | -4 | 26* | -1 | 1 | 4
COc1cc2c(cc1OC)-c1cc3ccc(OC)c(OC)c3c[n+]1CC2 | 2 | 28* | . | . | -3
COc1ccccc1N1CCN(C(=O)CCc2ccc(S(=O)(=O)NC(C)C)cc2)CC1 | 0 | -5 | -2 | -1 | .
COC(=O)c1cc(NC(=O)C2CC(=O)NC(=NCc3ccc(OC)cc3)S2)cc(C(=O)OC)c1 (stereo not drawn) | 2 | 37* | -2 | -1 | -5
CC1CCCN(CC(=O)Nc2ccc(S(=O)(=O)N3C(C)CCCC3C)cc2)C1 (stereo not drawn) | -2 | . | . | . | .
Oc1ccc(C[C@H]2CNC(=S)N2CC2CCCN2C[C@H](Cc2ccc(O)cc2)N2C[C@H](Cc3ccccc3)N(CCc3ccccc3)C2=S)cc1 (stereo partly drawn) | -9 | 65* | . | . | 6
CC(=O)c1ccc(NC(=O)Cn2cnc(S(=O)(=O)N3CCC(C)CC3)c2)cc1 | 5 | 35* | -4 | -3 | -2
CC(C)C[C@H]1CNC(=S)N1CC1CCCN1C[C@H](Cc1ccccc1)N1C[C@H](Cc2ccc(O)cc2)N(CC2CCCCC2)C1=S (stereo partly drawn) | -7 | 59* | . | . | 2
CCc1cc2ccc(C)c(C)c2nc1SCC(=O)NNC(=O)c1ccco1 | -5 | 28* | -3 | -5 | 1
O=[N+]([O-])c1cccc2c3c([nH]c12)CCCC3 | 4 | -4 | -4 | 0 | .
Cc1ccc(NC(=O)Cn2c(=O)n(CCCCC(=O)NCc3ccco3)c(=O)c3ccccc32)cc1 | -2 | 31* | -2 | -1 | 4
O=C(/C=C/c1ccc2c(c1)OCO2)Nc1ccc(Cl)cn1 | 0 | 103* | -3 | -4 | -1
CC(Oc1cc2oc(=O)c3c(c2cc1Cl)CCC3)C(=O)NCCCN1CCOCC1 (stereo not drawn) | 1 | -13 | -2 | -1 | .
CNc1nc(N/N=C/c2ccc([N+](=O)[O-])cc2)nc(Nc2ccccc2)n1 | -6 | 41* | -3 | -5 | -9
O=C(NCC1CC1)c1cc2c(c(-c3cccc(-c4ccccc4F)c3)n1)[C@@H](CCO)N(C(=O)CC1CC1)C2 | -8 | . | . | . | .
O=C(NCc1cccnc1)c1csc([C@@H]2C[C@H](O)[C@@H](CO)O2)n1 | -4 | . | . | . | .
N=c1oc2cc(O)ccc2cc1C(=O)Nc1ccc(Cl)cc1 | -5 | 27* | 0 | 1 | 1
O=C(OCC(=O)C12CC3CC(CC(C3)C1)C2)c1cccnc1Cl | 0 | -6 | -2 | 1 | .
Cc1ccc(C)c(NC(=O)Cn2nnc(C(=O)NCc3ccco3)c2N)c1 | 0 | 30* | 0 | 0 | -5
CCOC(=O)c1noc(C)c1C(=O)Nc1nccs1 | 0 | -3 | -3 | -2 | .
CSc1nsc(SC)c1NC(=O)N1CCCCC1 | 2 | -7 | -4 | -5 | .
COc1ccc(-n2nc3c(N4CCC(C(=O)NCc5cccc(C)c5)CC4)nnc(C)c3c2C)cc1 | -9 | ? | 2 | 2 | .
